Source: PubChem BioAssay
Records with an inconclusive call do not appear.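 Rule for the calls, unless noted: active = viability at or below 27.92% in each of two runs, the all-compound median minus 4 SD; inconclusive = no clear call, values can overlap the other calls; inactive = the rest.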

What was measured:
[1] = S. cerevisiae growth inhibition in permissive medium (OD615), pilot counter-assay for S. cerevisiae lifespan shortening project, permissive growth control (AID 705;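 active = growth inhibition above 25% in both replicates, a cutoff set 3 SD above the mean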); settings: OD615, 24 h, at 10 µM, hits give high values
Method in brief: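 Material: engineered DeaD yeast; compound dosing: one dose 10 µM, DMSO 0.25% final; measure: yeast growth inhibition indicated by reduced 24 h OD615; detection: OD615 turbidity read; incubation: cells pre-grown 4 h, then 24 h compound exposure, 30 °C humidified; medium: permissive synthetic complete medium with raffinose and galactose carbon sources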

[2] = S. cerevisiae growth inhibition in restrictive medium, OD615, pilot screen, restrictive growth control, yeast lifespan reduction project (AID 706;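 active = growth inhibition above a set limit, 3 SD over mean compound inhibition, in both replicates, cut at about 43% in these data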;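 note: modified DeaD lifespan yeast strain shifted to restrictive glucose medium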); settings: OD615, 48 h, at 10 µM, hits give high values
Method in brief: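 material = engineered S. cerevisiae DeaD strain | medium = glucose-based CSMM-D restrictive medium | times = 4 h pre-incubation, 48 h exposure at 30 °C | technique = OD615 absorbance reading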

[3] = doxorubicin toxicity protection in MRP-1 cells – H69AR cells, CellTiter-Glo, duplicate, MRP-1 activator project, pilot screen (AID 807;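 active = viability increase at or above a cutoff of the median across tested compounds plus 3 SD, cut at about 8.5% in these data, passing the limit was not always enough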;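 note: compound pretreatment 18-22 h then 72 h combined with doxorubicin; 0% = doxorubicin alone and 100% = vehicle without doxorubicin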); settings: H69AR viability with doxorubicin, CellTiter-Glo luminescence; at 10 µM; hits give high values
[4] = viability of HCT116 without oncogenic beta-catenin – human colon tumor cells, pilot screen (AID 823;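 active = cell viability at or below a set limit in both duplicate runs, the limit being the all-compound median minus 4 SD, cut at about 23% in these data, passing the limit was not always enough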;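 note: 0% = wells killed by 20 µM Hyamine and 100% = untreated DMSO cell wells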); settings: HCT116 beta-catenin knockout viability, CellTiter-Glo, 60 h; at 10 µM; hits give low values
[5] = viability of PTEN-null HCT116 cells – cell-based, HCT116 clonal line, CellTiter-Glo, pilot screen (AID 824); settings: HCT116 PTEN-deleted viability, 60 h, at 10 µM, hits give low values;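 note: 0% = 20 µM Hyamine control and 100% = vehicle cell control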
[6] = RAM pathway blockade in budding yeast – dse1pr::URA3 reporter, 5-FOA selection, pilot screen (AID 869;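 active = inhibition over a set limit, the all-compound mean plus 3 SD, in both replicate runs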;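 note: 0% = DMSO wells with no growth and 100% = 10 µM 1-NA-PP1 with full growth; RAM network block rescues cells from 5-FOA so hits raise OD615 growth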); settings: S. cerevisiae dse1pr::URA3 5-FOA growth, OD615, 2 d; at 10 µM; hits give high values; strain carries analog-sensitive mutant Cbk1 kinase
[7] = RAM signaling pathway blockade in yeast – S. cerevisiae, Pdr1DBD-CYC8 efflux-inhibited sensitized strain, primary screen (AID 1298;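 active = RAM network inhibition above 8.4% in each of two replicates, 3 SD over the compound average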;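 note: 0% = DMSO untreated cells without growth and 100% = 10 µM 1-NA-PP1 full growth; higher means more yeast growth rescued from 5-FOA killing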); settings: S. cerevisiae cbk1-as DSE1-URA3 strain, 5-FOA growth OD615, 2 d; at 50 µM; hits give high values

CCN1C(=O)N(CC)C(O)(c2ccccc2)C1(O)c1ccccc1 (configuration not stated)
inactive: growth inhibition [1] -12.7% | growth inhibition [2] -8.41% | viability increase [3] -2.16% | viability [4] 97.1% | viability [5] 94.8% | inhibition [6] 2.12% | RAM network inhibition [7] 6.55%

COc1ccc(N2CC(C(=O)NC3CC(C)(C)NC(C)(C)C3)CC2=O)cc1 (configuration not stated)
inactive: growth inhibition [1] -9.42% | growth inhibition [2] -4.41% | viability increase [3] 0.06% | viability [4] 99.8% | viability [5] 104% | inhibition [6] 0.515% | RAM network inhibition [7] 2.14%

Cc1nc2c3ccccc3n(CC#N)c(=O)n2n1
inactive: growth inhibition [1] -11.8% | growth inhibition [2] -5.63% | viability increase [3] -3.78% | viability [4] 99.9% | viability [5] 95.8% | inhibition [6] 2.66% | RAM network inhibition [7] 0.21%

COc1ccccc1OCC(=O)Nc1ccc(S(=O)(=O)NC(C)=O)cc1
inactive: growth inhibition [1] -17% | growth inhibition [2] -5.72% | viability increase [3] 1.56% | viability [4] 89.2% | viability [5] 103% | inhibition [6] 0.645% | RAM network inhibition [7] 2.08%

Cc1nc2ccccc2c(=O)n1NC(=O)c1c(O)c2ccccc2n(C)c1=O
inactive: growth inhibition [1] -5.41% | growth inhibition [2] 7.71% | viability increase [3] -2.45% | viability [4] 100% | viability [5] 99% | inhibition [6] 0.995% | RAM network inhibition [7] 0.88%

COc1ccc(-c2nc(-c3ccc(NC(=O)c4ccncc4)cc3)no2)cc1OC
inactive: growth inhibition [1] -3.46% | growth inhibition [2] 9.41% | viability increase [3] 0.06% | viability [4] 42.6% | viability [5] 50.8% | inhibition [6] 2.85% | RAM network inhibition [7] 2.92%

COc1ccc(N2CCN(C(=O)c3ccc4c(c3)OCO4)CC2)cc1
inactive: growth inhibition [1] -2.83% | growth inhibition [2] 14.7% | viability increase [3] -0.77% | viability [4] 97.8% | viability [5] 100% | inhibition [6] 2.04% | RAM network inhibition [7] 0.86%

O=C(CSc1cn(CCNC(=O)c2cccs2)c2ccccc12)NCC1CCCO1 (configuration not stated)
inactive: growth inhibition [1] -13.8% | growth inhibition [2] -23.4% | viability increase [3] 0.16% | viability [4] 96.2% | viability [5] 96.1% | inhibition [6] 1.61% | RAM network inhibition [7] 1.6%

Cn1cnnc1SCc1ccc(C#N)cc1Cl
inactive: growth inhibition [1] -9.5% | growth inhibition [2] -15.1% | viability increase [3] 0.63% | viability [4] 99.7% | viability [5] 97.8% | inhibition [6] 0.175% | RAM network inhibition [7] 4.52%

NC(=O)c1cccc(S(=O)(=O)N2CC(c3ccccc3)CC2=O)c1 (configuration not stated)
inactive: growth inhibition [1] -15.8% | growth inhibition [2] -15% | viability increase [3] -1.11% | viability [4] 99.5% | viability [5] 96.1% | inhibition [6] 0.075% | RAM network inhibition [7] -0.76%

Cc1ccc2c(c1)NCC(C(=O)NC1CCC(C)CC1)O2 (configuration not stated)
inactive: growth inhibition [1] -10.3% | growth inhibition [2] -4.18% | viability increase [3] 1.52% | viability [4] 98.4% | viability [5] 91.4% | inhibition [6] 1% | RAM network inhibition [7] 5.26%

O=C(Cn1cc2c(n1)CCCCC2)NCCN1CCOCC1
inactive: growth inhibition [1] 7.15% | growth inhibition [2] 10.1% | viability increase [3] -0.25% | viability [4] 107% | viability [5] 97.3% | inhibition [6] 2% | RAM network inhibition [7] 2.18%

CCOc1ccc(OCC)c(NC(=O)C2CCCN2S(=O)(=O)c2cccc3cccnc23)c1 (configuration not stated)
inactive: growth inhibition [1] -0.54% | growth inhibition [2] 8.82% | viability increase [3] -3.84% | viability [4] 69.8% | viability [5] 65.7% | inhibition [6] -0.48% | RAM network inhibition [7] 5.36%

c1ccc2[nH]c(-c3ccnc4ccccc34)nc2c1
inactive: growth inhibition [1] 0.915% | growth inhibition [2] -4.32% | viability increase [3] -4.45% | viability [4] 102% | viability [5] 95.9% | inhibition [6] 0.605% | RAM network inhibition [7] 2.99%

CCn1cc(S(=O)(=O)CC(=O)Nc2cc(C)ccc2C)c2ccccc21
inactive: growth inhibition [1] -10.1% | growth inhibition [2] -1.18% | viability increase [3] -0.93% | viability [4] 105% | viability [5] 82.5% | inhibition [6] 2.07% | RAM network inhibition [7] 3.99%

CCN1CCN(C(=O)CSCc2nc(-c3ccc(OC)c(OC)c3)oc2C)CC1
inactive: growth inhibition [1] -3.83% | growth inhibition [2] -7.22% | viability increase [3] -1.52% | viability [4] 101% | viability [5] 101% | inhibition [6] 0.475% | RAM network inhibition [7] 1.3%

c1ccc(Cn2c(CSc3nnnn3-c3ccccc3)nc3ccccc32)cc1
inactive: growth inhibition [1] 0.645% | growth inhibition [2] 5.56% | viability increase [3] -2.93% | viability [4] 96.3% | viability [5] 95% | inhibition [6] 1.48% | RAM network inhibition [7] 5.11%

COc1ccc(C(=O)Nc2ccc3oc(-c4cccc(F)c4)nc3c2)cc1OC
inactive: growth inhibition [1] -9.88% | growth inhibition [2] -5.71% | viability increase [3] -2.46% | viability [4] 95.1% | viability [5] 90.3% | inhibition [6] 3.53% | RAM network inhibition [7] 3.33%

Cc1c(C(=O)N2CCCC2)oc2c1-c1[nH]ncc1CC2
inactive: growth inhibition [1] -15.2% | growth inhibition [2] -14.4% | viability increase [3] -1.8% | viability [4] 105% | viability [5] 94.2% | inhibition [6] 0.715% | RAM network inhibition [7] 2.08%

COc1ccc(NC(=O)C2CCN(S(=O)(=O)c3cccc4cccnc34)CC2)cc1
inactive: growth inhibition [1] -4.51% | growth inhibition [2] 3.15% | viability increase [3] 1.75% | viability [4] 102% | viability [5] 101% | inhibition [6] 2.21% | RAM network inhibition [7] 0.67%

O=C(NCCCn1ccnc1)c1cc(C2CC2)on1
inactive: growth inhibition [1] -14.9% | growth inhibition [2] -11.1% | viability increase [3] 0.19% | viability [4] 105% | viability [5] 103% | inhibition [6] 1.95% | RAM network inhibition [7] 6.12%

COc1ccc(Br)cc1/C=N/n1c(C)nnc1C
inactive: growth inhibition [1] -14% | growth inhibition [2] -21% | viability increase [3] -5.21% | viability [4] 66% | viability [5] 67.5% | inhibition [6] 1.7% | RAM network inhibition [7] -0.74%

COc1ccc(C)cc1NC(=O)CSc1nnc(-c2ccco2)n1Cc1ccco1
inactive: growth inhibition [1] -0.8% | growth inhibition [2] 10.4% | viability increase [3] -2.06% | viability [4] 99.8% | viability [5] 90.8% | inhibition [6] 2.08% | RAM network inhibition [7] 6.62%

COC(=O)c1c(N)sc(C(C)=O)c1C
inactive: growth inhibition [1] -7.62% | growth inhibition [2] -6.67% | viability increase [3] -2.35% | viability [4] 98.4% | viability [5] 94.8% | inhibition [6] 1.72% | RAM network inhibition [7] 5.34%

O=C(CC1CCCCC1)NCCCN1CCOCC1
inactive: growth inhibition [1] 1.88% | growth inhibition [2] -3.55% | viability increase [3] 1.14% | viability [4] 92% | viability [5] 102% | inhibition [6] 1.58% | RAM network inhibition [7] 1.38%

Cn1c(=O)oc2cc(S(=O)(=O)NC3CCCc4ccccc43)ccc21 (configuration not stated)
inactive: growth inhibition [1] -25.4% | growth inhibition [2] -11.4% | viability increase [3] -1.98% | viability [4] 92.4% | viability [5] 90.7% | inhibition [6] 3.1% | RAM network inhibition [7] 6.28%

COc1cccc(-c2nn(C)c3sc(C(=O)N4CCOCC4)cc23)c1
inactive: growth inhibition [1] 6.62% | growth inhibition [2] 9.91% | viability increase [3] -2.47% | viability [4] 97.5% | viability [5] 94.9% | inhibition [6] 1.45% | RAM network inhibition [7] 5.9%

O=C1C(Cl)=C(N2CCOCC2)C(=O)N1c1ccccc1Cl
inactive: growth inhibition [1] -8.11% | growth inhibition [2] -4.76% | viability increase [3] -2.16% | viability [4] 99.2% | viability [5] 103% | inhibition [6] 0.045% | RAM network inhibition [7] 4.96%

COc1cccc(-n2nnc3c(=O)n(C/C=C/c4ccccc4)cnc32)c1
inactive: growth inhibition [1] -5.38% | growth inhibition [2] -7.15% | viability increase [3] 0.57% | viability [4] 92.3% | viability [5] 86.9% | inhibition [6] 3.2% | RAM network inhibition [7] 2.07%

COc1ccc(CCN2CC(C#N)=C3c4cc(OC)c(OC)cc4CCN3C2)cc1OC
inactive: growth inhibition [1] -2.16% | growth inhibition [2] 3.84% | viability increase [3] -4.7% | viability [4] 99.5% | viability [5] 95.4% | inhibition [6] -0.455% | RAM network inhibition [7] -0.37%

COCCNC(=O)Cn1cc2c(n1)CCC(C)C2 (configuration not stated)
inactive: growth inhibition [1] -12.9% | growth inhibition [2] -0.165% | viability increase [3] 0.11% | viability [4] 104% | viability [5] 93.9% | inhibition [6] 2.06% | RAM network inhibition [7] 1.1%

O=C(Cn1ncc2c1-c1ccccc1OC2)N1CCN(Cc2ccc3c(c2)OCO3)CC1
inactive: growth inhibition [1] -1.44% | growth inhibition [2] 10.4% | viability increase [3] -3.39% | viability [4] 84.7% | viability [5] 90.2% | inhibition [6] 1.9% | RAM network inhibition [7] 2.06%

CC1(C)CC(=O)C(C=NCc2cccnc2)=C(O)C1
inactive: growth inhibition [1] -10.7% | growth inhibition [2] -17.6% | viability increase [3] 0.64% | viability [4] 92.8% | viability [5] 98.8% | inhibition [6] 0.7% | RAM network inhibition [7] 4.76%

COc1ccc(S(=O)(=O)Cc2ccc(C(=O)N3CCN(c4ncccn4)CC3)o2)cc1
inactive: growth inhibition [1] -2.81% | growth inhibition [2] 4.27% | viability increase [3] -2.72% | viability [4] 106% | viability [5] 103% | inhibition [6] 2.58% | RAM network inhibition [7] 2.27%

NS(=O)(=O)c1ccc(S(=O)(=O)NCCc2ccccc2)cc1
inactive: growth inhibition [1] -4.76% | growth inhibition [2] 8.78% | viability increase [3] 0.73% | viability [4] 93.3% | viability [5] 94.9% | inhibition [6] 1% | RAM network inhibition [7] 3.88%

CCOC(=O)c1sc(NC(=O)c2ccco2)nc1C
inactive: growth inhibition [1] -9.56% | growth inhibition [2] -2.94% | viability increase [3] -1.31% | viability [4] 94.5% | viability [5] 91.8% | inhibition [6] 1.66% | RAM network inhibition [7] 3.98%
